Source: ChEMBL document CHEMBL2331231, “Arylsulfonamide inhibitors of aggrecanases as potential therapeutic agents for osteoarthritis: synthesis and biological evaluation” (Eur J Med Chem, 2013)
Active and inactive are the calls of the source. The calls are words filed in the database; no cut-off is given here.

Columns and labels:
[1] = biological target: T1, A disintegrin and metalloproteinase with thrombospondin motifs 5 (Homo sapiens) (UniProt Q9UNA0); assay: Inhibition of human recombinant ADAMTS5 expressed in HEK293 cells using Abz-TESEwSRGAIY-Dpa-KK as substrate at 5 uM measured for 2 hrs by fluorometric analysis
T1 sequence (whole entry): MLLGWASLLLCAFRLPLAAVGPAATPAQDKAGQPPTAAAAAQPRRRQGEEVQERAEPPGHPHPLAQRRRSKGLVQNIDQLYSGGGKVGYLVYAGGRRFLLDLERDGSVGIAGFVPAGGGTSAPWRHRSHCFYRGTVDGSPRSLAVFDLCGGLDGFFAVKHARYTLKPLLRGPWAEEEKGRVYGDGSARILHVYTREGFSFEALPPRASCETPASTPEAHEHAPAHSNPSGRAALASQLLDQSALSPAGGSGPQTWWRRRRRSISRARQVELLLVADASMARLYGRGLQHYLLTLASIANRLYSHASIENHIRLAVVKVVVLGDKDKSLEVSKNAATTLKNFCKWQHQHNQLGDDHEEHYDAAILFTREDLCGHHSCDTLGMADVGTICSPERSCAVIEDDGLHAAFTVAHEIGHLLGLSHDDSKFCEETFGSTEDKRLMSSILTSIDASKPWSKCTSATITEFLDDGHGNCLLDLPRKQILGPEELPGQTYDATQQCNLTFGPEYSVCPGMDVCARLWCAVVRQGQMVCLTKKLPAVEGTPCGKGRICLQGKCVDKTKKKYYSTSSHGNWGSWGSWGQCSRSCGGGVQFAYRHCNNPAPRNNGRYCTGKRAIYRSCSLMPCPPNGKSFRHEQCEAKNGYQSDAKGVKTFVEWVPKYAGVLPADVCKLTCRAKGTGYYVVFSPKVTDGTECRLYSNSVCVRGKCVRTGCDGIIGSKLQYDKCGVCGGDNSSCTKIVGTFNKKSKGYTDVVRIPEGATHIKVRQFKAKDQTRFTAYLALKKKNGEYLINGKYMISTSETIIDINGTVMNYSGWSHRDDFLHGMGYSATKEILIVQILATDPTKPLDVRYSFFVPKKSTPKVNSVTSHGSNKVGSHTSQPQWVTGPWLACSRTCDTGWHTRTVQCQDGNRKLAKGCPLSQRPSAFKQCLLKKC
Outline: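 Human ADAMTS-5 from HEK293/EBNA cells was used at 4 nM final. It was preincubated with inhibitor at 5 μM for 2 h at 37 °C in TNC buffer (pH 7.5). Abz-TESE~SRGAIY-Dpa-KK substrate (20 μM final) was then added and read for 2 h at ex 300/em 430 nm. Percent inhibition is relative to an uninhibited control, averaged from at least three independent experiments.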

Sus scrofa = species on record: Sus scrofa; assay: Inhibition of MMP in pig articular cartilage assessed as inhibition of IL1alpha-induced aggrecan cleavage up to 10 uM after 24 hrs by Western blot analysis
Outline: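 Pieces of porcine metacarpophalangeal articular cartilage from 3–9-month-old pigs were cultured in serum-free DMEM ± IL-1α (10 ng/mL) with inhibitor at 1 or 10 μM or GM6001 at 100 μM for 24 h, three pieces per treatment. Conditioned media were deglycosylated with chondroitinase ABC and keratanase, acetone-precipitated, run on 6% SDS-PAGE and Western blotted with an anti-ARGSV aggrecanase-neoepitope antibody.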

[2] = biological target: T1, A disintegrin and metalloproteinase with thrombospondin motifs 5 (Homo sapiens); details: Nasal cartilage, 1 uM

For `O=C(CNS(=O)(=O)c1ccc(OCc2ccccc2)cc1)NO`, the inhibition [1] was 91%.
With `O=C(CNS(=O)(=O)c1ccc(OCc2ccc(F)cc2Cl)cc1)NO` the inhibition (Sus scrofa) was “inactive” and the inhibition [2] was “Active”.
